Screening data: PubChem BioAssay, several laboratories
In the library only some 29% were active in any assay of this set; here they are far more common.
CYP2C9 act – activators of human CYP2C9. P11712. recombinant CYP2C9, luciferin-H conversion, luminescence; active compounds read high; factor 1 = untreated enzyme, 0 = blocked. activation factor at 5 µM. 1.4% of 96,000 active. AID 1024;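 active = activation factor of 2 or more for CYP2C9 at a 5 µM dose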;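 note: 0 = sulfaphenazole-blocked wells and 1 = vehicle-only wells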
Target sequence (P11712 whole entry, looked up): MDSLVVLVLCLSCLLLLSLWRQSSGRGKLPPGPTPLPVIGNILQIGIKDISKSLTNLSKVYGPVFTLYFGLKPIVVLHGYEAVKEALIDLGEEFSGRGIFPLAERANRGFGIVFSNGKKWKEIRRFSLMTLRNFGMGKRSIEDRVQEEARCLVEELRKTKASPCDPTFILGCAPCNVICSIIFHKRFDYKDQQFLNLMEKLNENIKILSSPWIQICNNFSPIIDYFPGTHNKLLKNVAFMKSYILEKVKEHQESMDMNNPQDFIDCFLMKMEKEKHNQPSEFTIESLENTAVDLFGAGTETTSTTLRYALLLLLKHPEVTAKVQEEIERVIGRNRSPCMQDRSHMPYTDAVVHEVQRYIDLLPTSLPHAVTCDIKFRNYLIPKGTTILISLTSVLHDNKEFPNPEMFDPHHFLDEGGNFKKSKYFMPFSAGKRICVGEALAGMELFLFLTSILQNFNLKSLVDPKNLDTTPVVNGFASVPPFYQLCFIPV
CYP2C19 inh – inhibitors of human CYP2C19; P33261; CYP2C19 Supersomes, luciferin-H EGE luminescence, 30 min; inhibition, % at 5 µM; 21% of 96,000 active; AID 778;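 active = CYP2C19 inhibition above a set limit at 5 µM in the primary screen, cut at about 50% in these data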;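 note: plate controls were negative control wells for no effect and 2.5 mM tranylcypromine positive control for full effect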
CYP2C9 inh – inhibitors of human CYP2C9; CYP2C9 Supersomes, luciferin-H conversion, luminescence; inhibition, % at 5 µM; 20% of 96,000 active;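 active = blocking of liver enzyme CYP2C9 beyond about 50% at 5 µM, limit read from the data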
E coli WT exp – blocks growth of wild type E. coli BW25113 | OD600 absorbance | 0.15% of 98,000 active | growth inhibition, % at 100 µM | AID 710;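 active = growth inhibition above about 50% at one test dose, limit read from the data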;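 note: growth measured after 20 h incubation at 37 °C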
Ecoli tolC – blocks growth of E. coli BW25113 tolC mutant; OD615; growth inhibition, % at 10 µM (by protocol); 2.2% of 65,000 active;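 active = growth inhibition at or above a cutoff equal to the mean over every tested compound plus 3 SD, cut at about 60% in these data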;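 note: growth measured after 20 h incubation at 37 °C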
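System: E. coli ΔtolC::kan strain BW25113; Buffer or medium: LB broth supplemented with 50 µg/mL kanamycin; Compound: 10 µM final, single dose; Incubation: bacterial growth with compound for 20 h at 37 °C; Signal: A615 absorbance measurement; Evaluation: growth inhibition in percent.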
CYP2C19 act – activators of human cytochrome P450 2C19; recombinant CYP2C19, luciferin-H EGE luminescence; active compounds read high; 0 = fully inhibited enzyme, 1 = untreated enzyme; activation factor at 5 µM; P33261; 96,000 tested, under 10 active;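 active = activation factor of at least 2 at 5 µM in the primary screen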;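 note: 0 = wells with 2.5 mM tranylcypromine and 1 = vehicle-only wells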
* hit, by the source's call; · = no result shown.

SMILES	CYP2C9 act	CYP2C19 inh	CYP2C9 inh	E coli WT exp	Ecoli tolC	CYP2C19 act
O=C1NCCN2CCCC12 (stereo unspecified)	1.1	-10	-8	0	10	1.1
O=c1c2ccccc2nc(-c2ccccc2)n1-n1cccc1	0.4	53*	57*	-3	-2	0.5
CC1CCN(S(=O)(=O)c2ccc(NN=C(C#N)C#N)cc2)CC1	0.1	4	94*	10	·	1
Oc1ccc(Br)cc1CN1CCN(c2ccccc2)CC1	0.4	24	64*	0	3	0.8
CC(=O)c1ccc2c(c1)C1C(Cl)C(Sc3ccccc3[N+](=O)[O-])CC1C(c1ccccc1)N2 (stereo unspecified)	0.3	44	74*	-10	·	0.6
Cc1ccc(S(=O)(=O)N(C)CCCC(=O)N2CCN(c3ccccn3)CC2)cc1	0.7	52*	33	-1	-1	0.5
CCc1ccc(N2C(=O)NC(=O)C(Cc3ccc(OC)cc3OC)C2=O)cc1 (stereo unspecified)	0.9	10	13	-6	·	0.9
CCOC(=O)c1c(-n2c(C)cc(/C=C3\C(=O)NC(=O)N(C)C3=O)c2C)sc2c1CCCC2	0.3	43	71*	0	·	0.6
Cc1ccc(Cc2c(C)nc3nc(SCC(=O)N4CCC5(CC4)OCCO5)nn3c2C)cc1	0.4	52*	65*	8	·	0.5
Nc1ccccc1C(=O)OC1CSC1	1.1	-16	-13	6	-13	1.2
Cc1cc(NC(=O)COC(=O)c2c(C)nn(Cc3ccccc3)c2C)no1	0.3	30	65*	-6	·	0.7
NC1CCCCC1N=Cc1c(O)n(Cc2ccc(F)cc2)c(=O)[nH]c1=O (stereo unspecified)	0.2	12	76*	-7	13	0.9
O=C(C1CC(c2ccc(Cl)c(Cl)c2)=NO1)N1CCC2(CC1)OCCO2 (stereo unspecified)	1.8	96*	-84	8	7	0
CCCCn1c(O)c(C(C)=NC(Cc2c[nH]c3ccccc23)C(=O)OC)c(=O)[nH]c1=O (stereo unspecified)	0	95*	97*	7	23	0
Cc1cc(C)nc(-n2c(C)nc3cc(Cl)ccc3c2=O)c1	0.1	41	90*	1	·	0.6
COc1ccccc1N1CCN(Cc2ccc(Br)s2)CC1	0.2	94*	78*	9	37	0.1
COc1cc(CN2CCN(c3cc(C)ccc3C)CC2)ccc1O	0.7	56*	33	6	-3	0.4
CC(=O)C1C2c3ccccc3OC1(C)N=c1s/c(=C/c3cn(C)nc3C)c(=O)n12 (stereo unspecified)	0.8	20	23	2	0	0.8
Cc1ccccc1Cc1c(C)nc2nc(SCC(=O)N3CCC4(CC3)OCCO4)nn2c1C	0.1	47	89*	10	·	0.5
CC1(C)CC(=O)C(C=NCCN2CCN(C(=O)Cc3ccc(F)cc3)CC2)=C(O)C1	1	0	-4	0	9	1
Cc1cc(S(=O)(=O)NC(C)C)ccc1OCC(=O)N1CCN(Cc2ccc3c(c2)OCO3)CC1	0.4	63*	59*	-3	-5	0.4
CC(=O)Nc1ccccc1C(=O)OCc1ccc(C(=O)c2ccccc2)cc1	0.3	38	72*	-20	·	0.6
C=CCn1c(O)c(C(CC)=NCc2cc(OC)cc(OC)c2)c(=O)[nH]c1=O	0	46	95*	5	24	0.5
Fc1ccc(C2=CCN(C(c3cccs3)c3nnnn3CCc3ccccc3)CC2)cc1 (stereo unspecified)	0.3	50*	74*	-10	·	0.5
CC1(C)CC(=O)C=C(NCCN2CCN(C(=O)Cc3ccc(Cl)cc3)CC2)C1	0.8	28	21	·	-6	0.7
SMILES	CYP2C9 act	CYP2C19 inh	CYP2C9 inh	E coli WT exp	Ecoli tolC	CYP2C19 act
CN1CCN(C(=O)COc2ccc(S(=O)(=O)NCc3ccccc3)cc2Cl)CC1	1.3	-1	-28	5	·	1
CCCCCCn1c(O)c(C(C)=NC)c(=O)[nH]c1=O	0.4	83*	61*	-4	-9	0.2
Cc1nn(Cc2ccccc2)c(C)c1C(=O)OCC(=O)Nc1ccccc1SCC#N	0	86*	96*	-3	13	0.1
CCOC(=O)C1=C(N)Oc2c(c(=O)oc3ccccc23)C12C(=O)N(C)c1ccccc12 (stereo unspecified)	0.7	10	31	-1	28	0.9
CCOC(=O)C(O)(c1ccc(NC(=O)NC2CCCCC2)cc1)C(F)(F)F (stereo unspecified)	0.4	80*	59*	-7	·	0.2
Cc1cc(NC(=O)COC(=O)c2c(C)nn(Cc3ccccc3Cl)c2Cl)no1	1	14	-1	-10	-8	0.9
COc1ccc(N2CCN(CCCN)CC2)cc1	·	·	·	·	-10	·
C=CCN1C(=O)C2(C(C(=O)OCC)=C(N)Oc3ccccc32)c2c1c1ccccc1oc2=O (stereo unspecified)	0.5	21	53*	6	17	0.8
Cc1c(N=Cc2c(O)n(CCc3ccc(F)cc3)c(=O)[nH]c2=O)c(=O)n(-c2ccccc2)n1C	0.8	5	18	7	0	0.9
C=CCOC(=O)C1=C(C)OC(N)=C(C#N)C12C(=O)N(CN1CCOCC1)c1ccccc12 (stereo unspecified)	1.1	7	-8	2	4	0.9
CC(C)NS(=O)(=O)c1ccc(OCC(=O)N2CCN(Cc3ccc4c(c3)OCO4)CC2)c(Cl)c1	0.8	71*	18	2	·	0.3
C[C@H]1CCC[C@H](O)CCCCCc2cc(O)cc(O)c2C(=O)O1	0.6	81*	44	-1	12	0.2
O=C1C2CCCN2C(c2cccnc2)N1c1cccc(Cl)c1 (stereo unspecified)	0.9	16	15	9	-11	0.8
Cc1nn(Cc2ccccc2)c(C)c1C(=O)OCC(=O)NCc1ccco1	0.3	60*	70*	-5	·	0.4
C[C@H]1CCC[C@@H](O)CCC/C=C/c2cc(O)cc(O)c2C(=O)O1	0.2	89*	78*	2	26	0.1
CSCCC(N=Cc1c(O)n(-c2ccc(Cl)cc2)c(=O)[nH]c1=O)C(=O)OC(C)(C)C (stereo unspecified)	0.9	13	10	7	·	0.9
Cc1ccc(Cl)cc1N1CCN(CCN)CC1	0.7	59*	35	32	-13	0.4
FC(F)(F)c1ccc2c(c1)ncn2C1CCN(Cc2nnnn2C2CCCCC2)CC1	0.3	88*	69*	-2	38	0.1
O=C(CN1C(=O)CN=C(c2ccccc2)c2ccccc21)NCc1ccco1	1.1	12	-7	4	-17	0.9
Clc1ccc(CSC(Cn2ccnc2)c2ccc(Cl)cc2Cl)cc1 (stereo unspecified)	·	·	·	·	10	·
CCC(C)(C)n1nnnc1C(c1cccs1)N1CC=C(c2ccc(F)cc2)CC1 (stereo unspecified)	0.2	56*	79*	-11	15	0.4
O=C1CC(N2CCC(n3c(=O)[nH]c4ccccc43)CC2)C(=O)N1c1ccc(F)cc1 (stereo unspecified)	1.1	-2	-7	8	1	1
